Test results taken from ChEMBL document CHEMBL1126655, “Synthesis and antiviral activity of novel isonucleoside analogs” (J Med Chem, 1993).

What was measured:
Human alphaherpesvirus 1 [1] = experiment: Antiviral activity against Herpes simplex virus-1 (thymidine kinase deficient strains isolated as BVaraU resistant mutants of HSV-1 (KOS)); assay type: functional; settings: read-out: ID50 (the source's name)
Method in brief: (§1)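 WI-38 monolayers were infected, with virus adsorbed for 1–2 h. They were then overlaid with EMEM maintenance medium (1% carboxymethyl cellulose, 2.5% FBS) containing duplicate drug dilutions. Monolayers were stained after 4–6 days at 37 °C. ID50 was taken as the concentration giving 50% plaque reduction versus virus controls. Titrations were done in duplicate.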

WI-38 = experiment: Tested for growth inhibition against WI-38 cells; assay type: functional; settings: Homo sapiens, read-out: ID50 (the source's name)
Method in brief: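 WI-38 cells seeded at 1.2 × 10^6 per well, incubated overnight at 37 °C, then refed with growth medium (EMEM, 10% FBS) holding serial drug dilutions or none, for 3 more days at 37 °C. Quadruplicate cultures per concentration trypsinized and counted daily for viable cells by trypan blue exclusion.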

Mus musculus [2] = experiment: Number of survivors against Herpes simplex virus type-1 infection in mice at 100 mg/kg/day; assay type: functional
Method in brief: (§2)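 Female Swiss-Webster mice (20–23 g, 10 per group) were infected ip with 10^3 PFU HSV-1 Schooler in 0.3% BSA-PBS. Drug was given sc twice daily in PBS, starting 1 h postinfection, for 5 days. Survival was followed for 21 days. Mean day of death of dead animals was compared with placebo-treated infected controls by Student's t-test.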

Mus musculus [3] = experiment: Number of survivors against Herpes simplex virus type-2 infection in mice at 12.5 mg/kg/day; assay type: functional
Method in brief: (§3)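 Female Swiss-Webster mice (20–23 g, 10 per group) were infected ip with 10^6 PFU HSV-2 Curtis in 0.3% BSA-PBS. Dosing was sc twice daily in PBS from 1 h postinfection for 5 days. Survival was recorded over 21 days. Mean day of death was computed for dead mice and compared with placebo-treated infected controls by Student's t-test.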

Mus musculus [4] = experiment: Number of survivors against Herpes simplex virus type-2 infection in mice at 25 mg/kg/day; assay type: functional; method in brief: as §3
Human alphaherpesvirus 3 [5] = experiment: Antiviral activity against Varicella zoster virus (Kanno-Kohmura thymidine kinase deficient strain); assay type: functional; settings: read-out: ID50 (the source's name); method in brief: as §1
Human alphaherpesvirus 3 [6] = experiment: Antiviral activity against Varicella zoster virus (Ellen strain); assay type: functional; settings: read-out: ID50 (the source's name); method in brief: as §1
[7] = test system: Cercopithecine alphaherpesvirus 9; experiment: Antiviral activity against Simina varicella virus (G815 strain); assay type: functional; settings: read-out: ID50 (the source's name)
Method in brief: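 Simian varicella virus G815 was grown from infected Vero cells and assayed by plaque reduction on Vero monolayers. Virus was adsorbed 1–2 h, then overlaid with EMEM (1% carboxymethyl cellulose, 2.5% FBS) containing duplicate drug dilutions. Staining was after 4–6 days at 37 °C. ID50 was the concentration giving 50% plaque reduction versus virus controls.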

Mus musculus [8] = experiment: Day of death in lethal test against herpes simplex virus type-2 at 12.5 mg/kg/day (mean day of death +/-SD); assay type: ADME, organism-based; settings: in vivo; method in brief: as §3
Mus musculus [9] = experiment: Number of survivors against Herpes simplex virus type-1 infection in mice at 200 mg/kg/day; assay type: functional; method in brief: as §2
Human alphaherpesvirus 2 = experiment: Antiviral activity against Herpes simplex virus-2 (thymidine kinase deficient strains isolated as BVaraU resistant mutants of HSV-1 (KOS)); assay type: functional; settings: read-out: ID50 (the source's name)
Human alphaherpesvirus 3 [10] = experiment: Antiviral activity against Varicella zoster virus (Oka strain); assay type: functional; settings: read-out: ID50 (the source's name); method in brief: as §1
Mus musculus [11] = experiment: Day of death in lethal test against herpes simplex virus type-2 at 100 mg/kg/day (mean day of death +/-SD); assay type: ADME, organism-based; settings: in vivo; method in brief: as §3
[12] = Antiviral activity against Herpes simplex virus-1 (KOS strain); assay type: functional; settings: Human alphaherpesvirus 1; read-out: ID50 (the source's name); method in brief: as §1
Human alphaherpesvirus 3 [13] = experiment: Antiviral activity against Varicella zoster virus (9021 strain); assay type: functional; settings: read-out: ID50 (the source's name); method in brief: as §1
Mus musculus [14] = experiment: Number of survivors against Herpes simplex virus type-2 infection in mice at 200 mg/kg/day; assay type: functional; method in brief: as §3
Mus musculus [15] = experiment: Number of survivors against Herpes simplex virus type-2 infection in mice at 100 mg/kg/day; assay type: functional; method in brief: as §3
Mus musculus [16] = experiment: Number of survivors against Herpes simplex virus type-1 infection in mice at 150 mg/kg/day; assay type: functional; method in brief: as §2
Mus musculus [17] = experiment: Day of death in lethal test against herpes simplex virus type-1 at 200 mg/kg/day (mean day of death +/-SD); assay type: ADME, organism-based; settings: in vivo; method in brief: as §2
Mus musculus [18] = experiment: Day of death in lethal test against herpes simplex virus type-2 at 150 mg/kg/day (mean day of death +/-SD); assay type: ADME, organism-based; settings: in vivo; method in brief: as §3
Mus musculus [19] = experiment: Number of survivors against Herpes simplex virus type-2 infection in mice at 150 mg/kg/day; assay type: functional; method in brief: as §3
Mus musculus [20] = experiment: Day of death in lethal test against herpes simplex virus type-1 at 50 mg/kg/day (mean day of death +/-SD); assay type: ADME, organism-based; settings: in vivo; method in brief: as §2
Human alphaherpesvirus 1 [21] = experiment: Antiviral activity against Herpes simplex virus-1 (Schooler strain); assay type: functional; settings: read-out: ID50 (the source's name); method in brief: as §1
Mus musculus [22] = experiment: Number of survivors against Herpes simplex virus type-1 infection in mice at 50 mg/kg/day; assay type: functional; method in brief: as §2
Mus musculus [23] = experiment: Day of death in lethal test against herpes simplex virus type-1 at 12.5 mg/kg/day (mean day of death +/-SD); assay type: ADME, organism-based; settings: in vivo; method in brief: as §2
Mus musculus [24] = experiment: Number of survivors against Herpes simplex virus type-2 infection in mice at 50 mg/kg/day; assay type: functional
Method in brief: (§4)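 Female Swiss-Webster mice (20–23 g), 10 per group, infected intraperitoneally with 10^6 PFU HSV-2 strain Curtis (Vero freeze-thaw extract) in 0.3% BSA-PBS. Drug given subcutaneously in PBS twice daily from 1 h postinfection for 5 days, doses 12.5–200 mg/kg/day. Survival followed 21 days; PD50 by probit analysis; mean day of death by Student's t-test versus placebo.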

Human betaherpesvirus 5 = experiment: Antiviral activity against Human cytomegalovirus (AD169 strain); assay type: functional; settings: read-out: ID50 (the source's name); method in brief: as §1
Mus musculus [25] = experiment: Number of survivors against Herpes simplex virus type-1 infection in mice at 25 mg/kg/day; assay type: functional; method in brief: as §2
Mus musculus [26] = experiment: Day of death in lethal test against herpes simplex virus type-2 at 200 mg/kg/day (mean day of death +/-SD); assay type: ADME, organism-based; settings: in vivo; method in brief: as §3
Mus musculus [27] = experiment: Protective dose against Herpes simplex virus type type -1 infection in mice at 200 mg/kg; assay type: functional; settings: read-out: PD50
Method in brief: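 Female Swiss-Webster mice (20–23 g), 10 per group, infected intraperitoneally with 10^3 PFU HSV-1 strain Schooler (Vero freeze-thaw extract) in 0.3% BSA-PBS. Subcutaneous dosing in PBS twice daily from 1 h postinfection for 5 days, 12.5–200 mg/kg/day. Survival scored over 21 days; PD50 from survival by probit analysis.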

Mus musculus [28] = experiment: Protective dose against Herpes simplex virus type type -2 infection in mice at 200 mg/kg; assay type: functional; settings: read-out: PD50; method in brief: as §4
Mus musculus [29] = experiment: Day of death in lethal test against herpes simplex virus type-1 at 25 mg/kg/day (mean day of death +/-SD); assay type: ADME, organism-based; settings: in vivo; method in brief: as §2
Mus musculus [30] = experiment: Day of death in lethal test against herpes simplex virus type-1 at 100 mg/kg/day (mean day of death +/-SD); assay type: ADME, organism-based; settings: in vivo; method in brief: as §2
Human alphaherpesvirus 3 [31] = experiment: Antiviral activity against Varicella zoster virus (ppIIa strain); assay type: functional; settings: read-out: ID50 (the source's name); method in brief: as §1
Mus musculus [32] = experiment: Number of survivors against Herpes simplex virus type-1 infection in mice at 12.5 mg/kg/day; assay type: functional; method in brief: as §2
Human alphaherpesvirus 3 [33] = experiment: Antiviral activity against Varicella zoster virus (Ito strain); assay type: functional; settings: read-out: ID50 (the source's name); method in brief: as §1

Nc1nc2c(ncn2COCCO)c(=O)[nH]1 [ACYCLOVIR]
IC50 (Human alphaherpesvirus 1 [1]): > 440 µM
IC50 (WI-38): > 800 µM
Survivors (Mus musculus [2]): 2
Survivors (Mus musculus [3]): 0
Survivors (Mus musculus [4]): 0
IC50 (Human alphaherpesvirus 3 [5]): 100 µM
IC50 (Human alphaherpesvirus 3 [6]): 4 µM
IC50 [7]: 100 µM
Mean day of death (Mus musculus [8]): 10
Survivors (Mus musculus [9]): 2
IC50 (Human alphaherpesvirus 2): > 440 µM
IC50 (Human alphaherpesvirus 3 [10]): 4 µM
Mean day of death (Mus musculus [11]): 13.5
IC50 [12]: 2 µM
IC50 (Human alphaherpesvirus 3 [13]): 2 µM
Survivors (Mus musculus [14]): 5
Survivors (Mus musculus [15]): 2
Survivors (Mus musculus [16]): 2
Mean day of death (Mus musculus [17]): 14
Mean day of death (Mus musculus [18]): 13
Survivors (Mus musculus [19]): 4
Mean day of death (Mus musculus [20]): 9
IC50 (Human alphaherpesvirus 1 [21]): 0.9 µM
Survivors (Mus musculus [22]): 1
Mean day of death (Mus musculus [23]): 8.3
Survivors (Mus musculus [24]): 1
IC50 (Human betaherpesvirus 5): 40 µM
Survivors (Mus musculus [25]): 3
Mean day of death (Mus musculus [26]): 13
ED50 (Mus musculus [27]): > 200 mg/kg/day
ED50 (Mus musculus [28]): > 200 mg/kg/day
Mean day of death (Mus musculus [29]): 7.8
Mean day of death (Mus musculus [30]): 9.3
IC50 (Human alphaherpesvirus 3 [31]): 4 µM
Survivors (Mus musculus [32]): 0
IC50 (Human alphaherpesvirus 3 [33]): 2 µM

Nc1nc(=O)n([C@@H]2CO[C@H](CO)[C@H]2CO)cc1I
IC50 (Human alphaherpesvirus 3 [6]): 14 µM
IC50 (Human alphaherpesvirus 1 [21]): 140 µM
IC50 (Human betaherpesvirus 5): > 270 µM

O=c1ccn([C@@H]2CO[C@H](CO)[C@H]2CO)c(=O)[nH]1
IC50 (Human alphaherpesvirus 3 [6]): 100 µM
IC50 (Human alphaherpesvirus 1 [21]): > 410 µM
IC50 (Human betaherpesvirus 5): > 410 µM
